The values below come from article PMC11349029 (Science translational medicine, 2016).

The test system of series [1] is AR55Q (polyQ-AR). Put plainly: Western blotting of upper AR isoform in HEK293T cells. The class given is cell-based, human. As to conditions: for accumulation of the upper AR isoform (p21Cip1 experiments) / effect on upper AR isoform upon overexpression of wtCDK2: HEK293T AR55Q; for accumulation of the upper AR isoform (p21Cip1 experiments): 5 or 100 nM OA, 10 μM forskolin, 100 nM PACAP, 24 hours; for effect on upper AR isoform upon overexpression of wtCDK2: 10 μM forskolin or 100 nM PACAP; for mobility of S96A and S96D phosphomutants: HEK293T, AR55Q-S96A, AR55Q-S96D, 100 nM PACAP (5 hours), SDS-PAGE, n = 4. (In general: A western blot detects proteins with antibodies after separation by electrophoresis.)

For series [2], the system named is AC/PKA pathway. Particulars: cited from earlier work.
In series [3] the test system is cAMP. Put plainly: cAMP levels in vivo. Details: species or system mouse. As to conditions: fig. S21; intranasal.
In series [4] the test system is p21^Cip1. Briefly: p21Cip1 expression in cells. In kind it is cell-based. As to conditions: fig. S13, A to D.
The subject of series [5] is SBMA MN-1 cells. Put plainly: Trypan blue assay in MN-1 cells. As to conditions: MN-1 cells expressing AR100Q, 100 nM PACAP, 96 hours, n = 8. In kind it is cell-based, mouse. The method, boiled down: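 MN-1 cells stably expressing AR100Q were grown in DMEM with 10% FBS, 2 mM L-glutamine and gentamicin 0.05 mg/ml at 37°C, 5% CO2. Cells were given DHT plus vehicle or 100 nM PACAP for 96 hours.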

For series [6], the system named is CDK2/p21^Cip1. Put plainly: Binding of CDK2 to p21Cip1 in SBMA cells. In kind it is cell-based. As to conditions: fig. S13E.
For series [7] the following is noted: cited from earlier work.
For series [8], the system named is polyQ-AR. Briefly: PolyQ-AR aggregation in HEK293T cells. As to conditions: high–molecular weight species in stacking gel, SDS-PAGE; fig. S18. The class given is cell-based, human.
In series [9] the test system is SBMA MN-1 cells. Briefly: Caspase 3 assay in MN-1 cells. The class given is cell-based, mouse. As to conditions: SBMA MN-1 cells (AR65Q), 48 hours.
The conditions of series [10]: cited from earlier work. The source holds these as a separate data set.
The subject of series [11] is AR112Q (polyQ-AR). Briefly: PolyQ-AR aggregation in PC12 cells. In kind it is cell-based, rat PC12 cells. As to conditions: doxycycline 10 μg/ml, 10 nM DHT, 10 μM forskolin, 24 hours, n = 3.
Series [12] concerns cAMP (EPAC biosensor), SBMA MN-1 cells. Put plainly: BRET cAMP biosensor assay in MN-1 cells. In kind it is cell-based, mouse. Particulars: SBMA MN-1 cells (AR65Q); different concentrations of PACAP, 20 min; n = 4. In outline:
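MN-1 cells were transfected with an EPAC cAMP BRET biosensor (Renilla luciferase N-terminal, YFP C-terminal) 24 h after seeding. After another 24 h they were replated at 80,000 cells/well in phenol red–free MEM with 2% FBS, 10 mM Hepes and 2 mM glutamine, with or without 10 nM DHT for 24 h. Wells were read in PBS (Ca/Mg, 0.003% ascorbic acid) with 5 μM coelenterazine h for about 20 min after agonist; cAMP binding lowers the signal.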

Series [13] concerns AR55Q phosphorylated at Ser^96. Briefly: Western blotting of Ser96-phosphorylated AR in HEK293T cells. The class given is cell-based, human. As to conditions: 10 μM forskolin or 100 nM PACAP, 5 hours, n = 5 to 10. The method, boiled down: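 HEK293T cells expressing AR55Q or AR55Q-S96A were treated with 10 μM forskolin or 100 nM PACAP for 5 hours. Lysates were run on 7% SDS-PAGE and blotted to nitrocellulose. Blots were probed with antibodies to Ser96-phosphorylated and total AR and detected by chemiluminescence or infrared imaging. n = 9 to 10 and 5 independent experiments.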

The test system of series [14] is PAC1 receptor. Particulars: cited from earlier work.
The subject of series [15] is AR55Q (polyQ-AR). Briefly: PolyQ-AR accumulation and turnover in HEK293T cells. In kind it is cell-based, human. In outline:
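AR55Q was expressed in HEK293T cells (DMEM, 10% heat-inactivated FBS, 2 mM L-glutamine, 37°C, 5% CO2) by polyethylenimine transfection the day after plating. For turnover, cells got cycloheximide 10 μg/ml plus 10 μM forskolin; separately, empty vector or wtPKA plus 10 μM MG132 for 5 h. AR was immunoblotted after 7% SDS-PAGE against a β-tubulin loading control.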

For series [16], the system named is animal models of AD, PD and HD. As to conditions: cited from earlier work.
Series [17] relates to healthy male subjects. Particulars: cited from earlier work.
Series [18] deals with polyQ-AR. Put plainly: Atomic force microscopy of polyQ-AR oligomers. In kind it is cell-based. As to conditions: Sf9 insect cells; 10 nM DHT and 10 μM forskolin, 24 hours; n = 15 to 25.
The test system of series [19] is AR100Q (polyQ-AR). Put plainly: Western blotting of upper AR isoform in primary cortical neurons. The class given is cell-based, rat primary cortical neurons. Particulars: 10 μM forskolin (5 hours); n = 4. The method, boiled down: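 Cortical neurons came from embryonic day 18 Sprague-Dawley rats, dissociated with papain/DNase/cysteine and plated at 40,000 cells/cm² on poly-L-lysine in Neurobasal/B-27/GlutaMAX. At 6–7 DIV they were transduced with lentivirus (MOI 10) expressing AR24Q or AR100Q plus EGFP. Neurons were treated with 10 μM forskolin for 5 h, and AR upper and lower isoforms were immunoblotted with loading controls; n = 4.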

Series [20] relates to AR100Q (polyQ-AR). Briefly: Western blotting of upper AR isoform in MN-1 cells. In kind it is cell-based, mouse motor neuron–derived MN-1 cells. As to conditions: 10 μM forskolin (5 hours); n = 3.
Series [21] concerns AR. Particulars: cited from earlier work.

Residues, ends and D or L forms follow the SMILES beside them. No end group written: not given here. *: point of attachment. Cbz = O=C(OCc1ccccc1)*

Consider “vasoactive intestinal peptide (HSDAVFTDNYTRLRKQMAVKKYLNSILN; ends and bridges not checked; UniProt P01282 125-152, looked up) [VIP]”, for which the “accumulation of the upper isoform of polyQ-AR, VIP” value in series [1] (fig. S3) is reported as “does not modify”. Also, the “activation of AC” value in series [2] was “reduced ability to activate AC”.

For “pituitary adenylyl cyclase activating polypeptide [PACAP]”, the “cAMP production in vivo, PACAP” value in [3] was “induces cAMP production in vivo”. In addition, in series [4], the “expression of p21Cip1” value is “induced the expression”. Besides, the cell death result in [5] is given as “significantly reduced”. In addition, the “accumulation of the upper AR isoform (p21Cip1 experiments)” value in series [1] (n = 3) is recorded as “decreased accumulation”. Moreover, the “effect on upper AR isoform upon overexpression of wtCDK2” value in series [1] (5 hours, n = 3) is on record as “blocked”. For the same molecule, the “reduction of the accumulation of the upper isoform of polyQ-AR” value in series [1] (HEK293T expressing AR55Q, 10 nM DHT and 100 nM PACAP, 5 hours, n = 9) is recorded as 35%. The “mobility of S96A and S96D phosphomutants” value in series [1] was “not affected”. Besides, the “binding of CDK2 to p21Cip1” value in series [6] is given as “increased the binding”. Further, the “penetration into target tissues” value in series [7] was “scarce penetration into target tissues”. Besides, in [8], the “polyQ-AR aggregation, HEK293T cells” value is “reduced”. The “caspase 3 activity, PACAP” value in [9] (100 nM PACAP, n = 3, through activation of PKA) is listed as “significantly reduced”. Moreover, in series [2], the “activation of AC” value is given as “potent activator”. In [10], the “degradation in the blood” value is listed as “rapidly degraded in the blood” and the metabolic stability entry is recorded as “poor metabolic stability”. The “polyQ-AR aggregation, PC12 cells” value in series [11] is listed as “reduced”. Also, the “dose dependence of cAMP release” value in series [12] was “dose-dependent”. In series [13], the “amount of polyQ-AR phosphorylated at Ser96” value was “significantly reduced”.

As to “acetyl–[Ala^15, Ala^20]PACAP1–38–propylamide [Peptide 6]”, the PAC1 receptor agonism entry in series [14] is “superagonist”.

For `CC(C)C[C@@H](C=O)NC(=O)[C@H](CC(C)C)NC(=O)[C@H](CC(C)C)NC(=O)OCc1ccccc1` [MG132] (Cbz-Leu-Leu-Leu-aldehyde), in series [15] (HEK293T AR55Q, 10 μM MG132 (5 hours), n = 3), the “effect of PKA and OA on polyQ-AR” value is recorded as “abolished”.

For the molecule “PACAP38: main PACAP peptide in mammals (137061-48-4, Calbiochem)”, the neuroprotective effects result in [16] is reported as “strong neuroprotective effects”. Besides, in series [17], the “tolerability, intranasal administration” value was “well tolerated”. Besides, the “stimulation of cAMP production” value in series [2] (general statement in discussion, no reference given) is “stimulate cAMP production”.

As to `C=C[C@@]1(C)CC(=O)[C@]2(O)[C@@]3(C)[C@@H](O)CCC(C)(C)[C@@H]3[C@H](O)[C@H](OC(C)=O)[C@@]2(C)O1` [forskolin], the “reduction of polyQ-AR accumulation” value in series [15] (HEK293T AR55Q, 10 μM forskolin, cycloheximide 10 μg/ml, n = 5) stood at 80%. In addition, in series [15] (fig. S19C), the AR transcript levels entry was “without altering”. Besides, the “expression of p21Cip1” value in [4] is on record as “induced the expression”. Also, the “accumulation of the upper AR isoform (p21Cip1 experiments)” value in [1] (n = 3) is given as “decreased accumulation”. Moreover, the “effect on upper AR isoform upon overexpression of wtCDK2” value in series [1] (5 hours, n = 3) was “blocked”. Further, in [1] (HEK293T expressing AR55Q, 10 nM DHT and 10 μM forskolin, 5 hours, n = 3), the “accumulation of the upper isoform of polyQ-AR” value is recorded as “decreased the accumulation”. The “mobility of S96A and S96D phosphomutants” value in [1] is recorded as “not affected”. Also, the “shift from annular to fibrillar oligomers caused by polyQ expansion” value in series [18] was “reversed”. Further, in [6], the “binding of CDK2 to p21Cip1” value was “increased the binding”. In series [19], the “upper-isoform accumulation of polyQ-AR, primary rat cortical neurons” value is “decreased”. For the same molecule, the “polyQ-AR aggregation, HEK293T cells” value in [8] is listed as “reduced”. The “caspase 3 activity, forskolin” value in series [9] (10 μM forskolin, n = 6 to 9) is “significant decrease”. Also, in [20], the “upper-isoform accumulation of polyQ-AR, MN-1 cells” value is listed as “decreased”. For the same molecule, the “polyQ-AR aggregation, PC12 cells” value in series [11] is “reduced”. Further, the “amount of polyQ-AR phosphorylated at Ser96” value in series [13] is “significantly reduced”.

For the molecule `CC[C@H](CO)Nc1nc(NCc2ccccc2)c2ncn(C(C)C)c2n1` [Roscovitine, roscovitine], the “accumulation of the upper isoform of polyQ-AR, phosphatase/kinase inhibitors” value in series [1] (HEK293T expressing AR55Q, fig. S5, S6) is given as “specifically decreased the accumulation”.

As for `C=C1[C@@H](O)[C@@H]2O[C@]3(CC[C@H](/C=C/[C@@H](C)[C@@H]4CC(C)=C[C@@]5(O[C@H](C[C@@](C)(O)C(=O)O)CC[C@H]5O)O4)O3)CC[C@H]2O[C@@H]1[C@@H](O)C[C@H](C)[C@H]1O[C@@]2(CCCCO2)CC[C@H]1C` [Okadaic acid], the “expression of p21Cip1” value in series [4] is on record as “induced the expression”. For the same molecule, in series [1] (n = 3), the “accumulation of the upper AR isoform (p21Cip1 experiments)” value is given as “decreased accumulation”. For the same molecule, the “binding of CDK2 to p21Cip1” value in [6] is given as “increased the binding”.

As to `C[C@]12CCC(=O)C[C@@H]1CC[C@@H]1[C@@H]2CC[C@]2(C)[C@@H](O)CC[C@@H]12` [DHT, dihydrotestosterone], the AR stabilization entry in series [21] is given as “stabilizes”. The “accumulation of the upper AR isoform, increase” value in series [1] is given as “about 1.2 fold”.
